Source: ChEMBL document CHEMBL2040797, “Synthesis of benzimidazoles bearing oxadiazole nucleus as anticancer agents” (2012)

Assays:
Type in all cases: functional
[1] = system: SN12C; experiment: Growth inhibition of human SN12C cells at 10 uM after 48 hrs by sulforhodamine B assay; settings: read-out: GI
Method in brief: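 NCI-60 single-dose screen. Cells grown in RPMI 1640 with 5% FBS and L-glutamine, plated at 5000–40,000 cells/well by doubling time, and preincubated 24 h at 37 °C, 5% CO2. Compound stocks in DMSO, added at one concentration, then incubated 48 h. Adherent cells fixed with cold TCA (10% final), stained with 0.4% SRB, dye solubilized in 10 mM Tris base, A515 read. Reported as percent growth relative to untreated control.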

[2] = system: HOP-62; experiment: Cytotoxicity against human HOP62 cells after 48 hrs by sulforhodamine B assay; settings: HOP-62, 48 h
Method in brief: (§1)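 NCI 60-panel screen. Cells were grown in RPMI 1640 with 5% FBS and L-glutamine and plated at 5000–40,000 cells/well according to doubling time. They were preincubated 24 h at 37 °C, 5% CO2, then exposed 48 h to five 10-fold dilutions. Adherent cells were fixed with cold TCA, final 10%; suspension cells were fixed after settling. Cells were stained with 0.4% SRB and read at 515 nm. Tz/C/Ti growth curves gave GI50, TGI and LC50.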

[3] = system: COLO 205; experiment: Cytotoxicity against human COLO205 cells after 48 hrs by sulforhodamine B assay; settings: COLO 205, 48 h; method in brief: as §1
[4] = system: HCT-15; experiment: Cytotoxicity against human HCT15 cells after 48 hrs by sulforhodamine B assay; settings: HCT-15, 48 h; method in brief: as §1
[5] = system: 786-0; experiment: Cytotoxicity against human 786-0 cells after 48 hrs by sulforhodamine B assay; settings: 786-0, 48 h; method in brief: as §1
[6] = system: RXF 393; experiment: Cytotoxicity against human RXF393 cells after 48 hrs by sulforhodamine B assay; settings: RXF 393, 48 h; method in brief: as §1
[7] = system: SN12C; experiment: Cytotoxicity against human SN12C cells after 48 hrs by sulforhodamine B assay; method in brief: as §1
[8] = read-out: LC50 (the source's name)

O=C(CCc1nnc(-c2ccc(Cl)cc2Cl)o1)c1nc2ccccc2[nH]1 showed an inhibition of growth at 10 µM [1] of 38.8%, a GI50 [2] of 7.67 µM and a TGI [2] of 41.3 µM. It also gave a CC50 [2, 8] of 100 µM, a GI50 [3] of 2.66 µM and a TGI [3] of 7.08 µM. For the same compound, the CC50 [3, 8] was 100 µM, the GI50 [4] was 5.13 µM and the TGI [4] was 48.6 µM. It also gave a CC50 [4, 8] of 100 µM, a GI50 [5] of 10.7 µM and a TGI [5] of 45.5 µM. It also gave a CC50 [5, 8] of 100 µM, a GI50 [6] of 4.3 µM and a TGI [6] of 49.7 µM. It also gave a CC50 [6, 8] of 100 µM, a GI50 [7] of 6.22 µM and a TGI [7] of 56.9 µM. The CC50 [7, 8] was 100 µM.
